Laboratory results taken from ChEMBL document CHEMBL4665717, “New V1a receptor antagonist. Part 2. Identification and optimization of triazolobenzazepines” (Bioorg Med Chem Lett, 2020).

Columns and labels:
[1] = in vitro; conditions: NMRI, mouse
[2] = target: T1, Vasopressin V1a receptor (Homo sapiens, UniProt P37288); assay: Displacement of [3H]AVP from human V1a receptor expressed in […] cells assessed as dissociation constant by radioligand binding assay; type: cell-based, 1321N1
Outline: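 Membranes from 1321N1 cells expressing human V1a or V2 receptor incubated with [3H]AVP and increasing test compound concentrations. Nonspecific binding defined with 2 µM arginine-vasopressin for both receptors. IC50 taken from sigmoidal fit of displacement curves, then converted to Ki by Cheng-Prusoff.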
Target sequence in this assay (P37288 whole entry): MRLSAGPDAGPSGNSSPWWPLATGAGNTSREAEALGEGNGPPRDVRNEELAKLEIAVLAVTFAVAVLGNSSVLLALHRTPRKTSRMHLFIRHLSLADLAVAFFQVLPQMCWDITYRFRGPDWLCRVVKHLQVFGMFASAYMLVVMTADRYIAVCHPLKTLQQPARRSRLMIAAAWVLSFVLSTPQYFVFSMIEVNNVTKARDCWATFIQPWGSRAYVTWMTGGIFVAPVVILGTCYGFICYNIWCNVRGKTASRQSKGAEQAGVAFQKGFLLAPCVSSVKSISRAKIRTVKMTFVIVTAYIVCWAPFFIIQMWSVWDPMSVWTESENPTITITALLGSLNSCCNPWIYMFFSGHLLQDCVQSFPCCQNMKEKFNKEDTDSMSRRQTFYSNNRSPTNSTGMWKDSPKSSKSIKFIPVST

[3] = Apparent permeability across apical to basolateral side in vinblastine-treated human Caco-2 cells at 1 uM by HPLC-UV analysis; type: ADME
Outline: (§1)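 Bidirectional transport across VB-Caco-2 monolayers with test compound at 1 or 10 µM. Apparent permeability A→B reported, with PDR from the two directions.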

[4] = in vitro; conditions: Wistar, rat
[5] = target: T1, Vasopressin V1a receptor; assay: Inhibition of human V1a receptor expressed in human 1321N1 cells assessed as decrease in Arg8-vasopressin-stimulated calcium flux at 10 uM by fluorometric calcium assay relative to control; type: functional, cell-based
Target sequence in this assay (P37288 whole entry, looked up): as the sequence (P37288 whole entry) above

[6] = in vitro; conditions: human
[7] = test system: P-glycoprotein; assay: Efflux ratio of Apparent permeability across apical to basolateral side in vinblastine-treated human Caco-2 cells expressing P-glycoprotein at 1 uM by HPLC-UV analysis; type: ADME
Outline: as §1

[8] = species: Mus musculus; assay: animal or person; conditions: ip, 1 h, read-out: INH
[9] = target: T2, Vasopressin V2 receptor (Homo sapiens, UniProt P30518); assay: Displacement of [3H]AVP from human […] receptor expressed in […] cells at 1 uM by radioligand binding assay relative to control; type: cell-based; conditions: 1321N1
T2 sequence (P30518 whole entry): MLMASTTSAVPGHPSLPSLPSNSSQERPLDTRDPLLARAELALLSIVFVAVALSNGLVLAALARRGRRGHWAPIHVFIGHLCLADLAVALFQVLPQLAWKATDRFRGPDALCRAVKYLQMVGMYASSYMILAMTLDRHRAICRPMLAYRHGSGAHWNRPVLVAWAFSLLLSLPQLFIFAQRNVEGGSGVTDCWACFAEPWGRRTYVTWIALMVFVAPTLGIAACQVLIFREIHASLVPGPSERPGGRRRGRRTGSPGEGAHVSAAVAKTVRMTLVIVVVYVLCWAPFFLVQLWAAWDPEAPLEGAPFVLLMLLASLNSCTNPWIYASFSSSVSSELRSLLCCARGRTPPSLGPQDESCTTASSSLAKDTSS
Outline: (§2)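 Membranes from 1321N1 cells expressing human V1a or V2 receptor incubated with [3H]AVP and single test concentration. Nonspecific binding defined with 2 µM arginine-vasopressin.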

[10] = target: T1, Vasopressin V1a receptor; assay: Inhibition of human V1a receptor expressed in human 1321N1 cells assessed as decrease in Arg8-vasopressin-stimulated calcium flux by fluorometric calcium assay; type: functional, cell-based
Outline: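 1321N1 cells expressing human V1a receptor stimulated with (Arg8)-vasopressin. Intracellular Ca2+ change measured. IC50 values averaged from at least three independent measurements.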
Target sequence in this assay (P37288 whole entry): as the sequence (P37288 whole entry) above

[11] = target: T1, Vasopressin V1a receptor; assay: Displacement of [3H]AVP from human V1a receptor expressed in […] cells at 10 uM by radioligand binding assay relative to control; type: cell-based
Outline: as §2
Target sequence in this assay (P37288 whole entry, looked up): as the sequence (P37288 whole entry) above

[12] = test system: P-glycoprotein; assay: Efflux ratio of Apparent permeability across apical to basolateral side in human Caco-2 cells expressing P-glycoprotein at 10 uM by HPLC-UV analysis
[13] = Apparent permeability across apical to basolateral side in vinblastine-treated human Caco-2 cells at 10 uM by HPLC-UV analysis
[14] = test system: Mus musculus; assay: Anti-depression activity in mouse assessed as inhibition of oxytocin-induced scratching at 30 mg/kg, po administered before oxytocin stimulation and measured after 1 hr
[15] = target: T2, Vasopressin V2 receptor; assay: Displacement of [3H]AVP from human V2a receptor expressed in 1132N1 cells assessed as dissociation constant by radioligand binding assay

| SMILES | microsomal CLint at 1 µM ([1]; liver microsomes) [µL/min/mg] | Ki [2] [nM] | microsomal CLint at 1 µM ([4]; liver microsomes) [µL/min/mg] | inhibition [5] [%] | microsomal CLint at 1 µM ([6]; liver microsomes) [µL/min/mg] | IC50 [10] [nM] | also measured |
| --- | --- | --- | --- | --- | --- | --- | --- |
| COc1nc2cc(Cl)ccc2n2c(C3CCN(c4ccccn4)CC3)nnc12 | 115 | 700 | 39 | 40 | 8 |  | Papp A→B at 1 µM [3]: 28 ×10⁻⁶ cm/s; efflux ratio at 1 µM [7]: 0.8 |
| Cc1cc([C@H]2CC[C@H](c3nnc4n3-c3ccc(Cl)cc3CC4)CC2)no1 | 13 | 13 | 13 |  | 0.3 | 100 | inhibition in vivo at 10 mg/kg [8]: 45%; inhibition [9]: 9% |
| Clc1ccc2c(c1)CCc1nnc(C3CCCCC3)n1-2 |  |  |  | < 50 |  |  | inhibition ([11]; 1321N1): 35% |
| CC1(C)Nc2cc(Cl)ccc2-n2c(C3CCN(c4ccccn4)CC3)nnc21 |  | 800 |  | 28 |  |  |  |
| CC(=O)N1c2cc(Cl)ccc2-n2c(C3CCN(c4ccccn4)CC3)nnc2C1(C)C |  | 2400 |  | 43 |  |  |  |
| Clc1ccc2c(c1)CCc1nnc(C3CCN(c4ccccn4)CC3)n1-2 | 36 | 71 | 32 |  | 0.3 | 1400 | efflux ratio at 10 µM [12]: 0.8; Papp A→B at 10 µM [13]: 51 ×10⁻⁶ cm/s |
| Brc1ccc2c(c1)CCCc1nnc([C@H]3CC[C@H](Oc4ccccn4)CC3)n1-2 | 90 | 0.6 | 110 |  | 9 | 1.3 | efflux ratio at 10 µM [12]: 0.9; Papp A→B at 10 µM [13]: 29 ×10⁻⁶ cm/s |
| Clc1ccc2c(c1)CCc1nnc([C@H]3CC[C@H](Oc4ccccn4)CC3)n1-2 | 15 | 9 | 12 |  | 3 | 70 | inhibition in vivo at 10 mg/kg [8]: 66%; inhibition [9]: 13% |
| Clc1ccc2c(c1)C1CC1c1nnc(C3CCN(c4ccccn4)CC3)n1-2 (configuration not stated) |  | 260 |  | < 50 |  |  |  |
| COC(=O)C12CC1c1cc(Cl)ccc1-n1c2nnc1[C@H]1CC[C@H](Oc2ccccn2)CC1 (some centres not stated) |  | 400 |  | < 50 |  |  |  |
| Cc1nnc2n1-c1ccc(Cl)cc1CC2 |  |  |  | < 50 |  |  | inhibition ([11]; 1321N1): 9% |
| O=S(=O)(c1ccccn1)N1CCC(c2nnc3n2-c2ccc(Cl)cc2CC3)CC1 |  |  |  | < 50 |  |  | inhibition ([11]; 1321N1): 19% |
| c1ccc(N2CCC(c3nnc4n3-c3ccccc3CCC4)CC2)nc1 | 163 | 15 | 130 |  | 12 | 117 |  |
| CN1Cc2cc(Cl)ccc2-n2c(nnc2[C@H]2CC[C@H](Oc3ccccn3)CC2)C1 [BALOVAPTAN] |  |  |  |  |  | 3 | microsomal CLint at 1 µM ([1]; microsomes): 17 µL/min/mg; Papp A→B at 1 µM [3]: 43 ×10⁻⁶ cm/s; microsomal CLint at 1 µM ([4]; microsomes): 22 µL/min/mg; inhibition in vivo at 30 mg/kg [14]: 80%; microsomal CLint at 1 µM ([6]; microsomes): 0.5 µL/min/mg; efflux ratio at 1 µM [7]: 1.1 |
| O=c1[nH]c2cc(Cl)ccc2n2c(C3CCN(c4ccccn4)CC3)nnc12 |  |  |  | 0 |  |  | inhibition ([11]; 1321N1): 3% |
| Clc1ccc2c(c1)CCCc1nnc([C@H]3CC[C@H](Oc4ccccn4)CC3)n1-2 | 94 | 0.8 | 124 |  | 7 | 1 | inhibition in vivo at 30 mg/kg [14]: 94%; Ki [15]: 560 nM |
| Clc1ccc2c(c1)CCc1nnc(C3CCNCC3)n1-2 |  |  |  | < 50 |  |  | inhibition ([11]; 1321N1): 14% |
| CC(C)(C)OC(=O)NC1Cc2cc(Cl)ccc2-n2c(C3CCN(c4ccccn4)CC3)nnc21 (configuration not stated) |  |  |  | < 50 |  |  | inhibition ([11]; 1321N1): 25% |
| Brc1ccc2c(c1)CCCc1nnc(C3CCN(c4ccccn4)CC3)n1-2 | 50 | 0.7 | 111 |  | 8 | 13 | efflux ratio at 10 µM [12]: 0.8; Papp A→B at 10 µM [13]: 46 ×10⁻⁶ cm/s |
| Clc1ccc2nc3[nH]nc(C4CCN(c5ccccn5)CC4)n3c2c1 |  |  |  | 8 |  |  | inhibition ([11]; 1321N1): 27% |

| SMILES | microsomal CLint at 1 µM ([1]; liver microsomes) [µL/min/mg] | Ki [2] [nM] | microsomal CLint at 1 µM ([4]; liver microsomes) [µL/min/mg] | inhibition [5] [%] | microsomal CLint at 1 µM ([6]; liver microsomes) [µL/min/mg] | IC50 [10] [nM] | also measured |
| --- | --- | --- | --- | --- | --- | --- | --- |
| Cc1cc([C@H]2CC[C@H](c3nnc4n3-c3ccccc3CCC4)CC2)no1 | 114 | 1.6 | 125 |  | 0.4 | 25 |  |
| Cc1cc([C@H]2CC[C@H](c3nnc4n3-c3ccc(Cl)cc3C3CC43)CC2)no1 (mixture of isomers) | 3 | 100 | 1 |  | 0.3 | 500 |  |
| Cc1ccccc1N1CCN(C(=O)N2C[C@@H](C(=O)N3CCCC3)Cc3cc(Cl)ccc32)CC1 | 235 | 0.6 | 170 |  | 72 | 2.4 | Papp A→B at 1 µM [3]: 10 ×10⁻⁶ cm/s; efflux ratio at 1 µM [7]: 1.3 |
| NC1Cc2cc(Cl)ccc2-n2c1nnc2C1CCN(c2ccccn2)CC1 (configuration not stated) |  |  |  | < 50 |  |  | inhibition ([11]; 1321N1): 34% |
| Cc1cc([C@H]2CC[C@H](c3nnc4n3-c3ccc(Cl)cc3CCC4)CC2)no1 | 38 | 0.7 | 83 |  | 1 | 2.2 |  |
| c1ccc(O[C@H]2CC[C@H](c3nnc4n3-c3ccccc3CCC4)CC2)nc1 | 188 | 2.3 | 231 |  | 8 | 20 |  |
| O=S(=O)(c1ccc(F)cc1)N1CCC(c2nnc3n2-c2ccc(Cl)cc2CC3)CC1 |  |  |  | < 50 |  |  | inhibition ([11]; 1321N1): 36% |
| Cc1cc([C@H]2CC[C@H](c3nnc4n3-c3ccc(Cl)cc3[C@@H]3C[C@H]43)CC2)no1 |  | 570 |  | < 50 |  |  |  |
| Clc1ccc2c(c1)C1CC1c1nnc([C@H]3CC[C@@H](Oc4ccccn4)CC3)n1-2 (some centres not stated) |  | 180 |  | < 50 |  |  |  |
| O=C(C1CCN(c2ccccn2)CC1)N1CCNc2cc(Cl)ccc21 | 132 | 1.4 | 404 |  | 80 | 260 | efflux ratio at 10 µM [12]: 0.7; Papp A→B at 10 µM [13]: 48 ×10⁻⁶ cm/s |
| Cc1ccc(S(=O)(=O)N2CCC(c3nnc4n3-c3ccc(Cl)cc3CC4)CC2)cc1 |  |  |  | < 50 |  |  | inhibition ([11]; 1321N1, filed as antagonist): 42% |
| CCc1ccc2c(c1)CCCc1nnc(C3CCN(c4ccccn4)CC3)n1-2 | 170 | 15 | 163 |  | 31 | 252 |  |
| Clc1ccc2c(c1)CCCc1nnc(C3CCN(c4ccccn4)CC3)n1-2 | 116 | 1.4 | 196 |  | 19 | 3.2 | Papp A→B at 1 µM [3]: 37 ×10⁻⁶ cm/s; efflux ratio at 1 µM [7]: 1.1 |
| CC(C)(C)OC(=O)N1CCC(c2nnc3n2-c2ccc(Cl)cc2CC3)CC1 |  |  |  | < 50 |  |  | inhibition ([11]; 1321N1): 37% |
| O=S(=O)(c1ccc2c(c1)CCO2)N1CCC(c2nnc3n2-c2ccc(Cl)cc2CC3)CC1 |  |  |  | < 50 |  |  | inhibition ([11]; 1321N1, filed as antagonist): 43% |
| COC(=O)CC1Cc2cc(Cl)ccc2-n2c1nnc2[C@H]1CC[C@H](Oc2ccccn2)CC1 (some centres not stated) | 373 | 28 | 72 |  | 81 | 220 |  |
| Clc1ccc2c(c1)nc1[nH]nc(C3CCN(c4ccccn4)CC3)n12 |  | 5200 |  | 11 |  |  |  |
| Cc1cc([C@H]2CC[C@H](c3nnc4n3-c3ccc(Cl)cc3[C@H]3C[C@@H]43)CC2)no1 |  | 55 |  |  |  | 635 |  |
| Cc1cc([C@H]2CC[C@H](c3nnc4n3-c3ccc(Br)cc3CCC4)CC2)no1 | 36 | 0.6 | 76 |  | 3 | 1.7 |  |
| C#Cc1ccc2c(c1)CCCc1nnc(C3CCN(c4ccccn4)CC3)n1-2 | 115 | 0.45 | 121 |  | 27 | 2.7 |  |
